# Results from ChEMBL document CHEMBL1137562, “Synthesis and structure-activity relationships of 16-modified analogs of 2-methoxyestradiol” (Bioorg Med Chem, 2007).
# Experiments:
# MCF7 = assay: Antiproliferative activity against human MCF7 cells after 8 to 10 days relative to 2-methoxyestradiol; assay type: functional
# In short: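 Estrogen-dependent MCF-7 cells (passage 60–90) plated at 20–30,000 cells/well and left overnight. Cells were washed and starved 3 days in phenol red-free IMEM with 2% charcoal-dextran-stripped FBS, then treated with increasing concentrations in the same medium, refreshed every 2–3 days. Cells were Coulter-counted after 8 or 10 days. Triplicates in at least two independent experiments; stimulation index relative to 2-methoxyestradiol (1.00).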
# HUVEC = assay: Antiproliferative activity against human HUVECs after 48 hrs; assay type: cell-based
# In short: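 HUVEC kept in EGM, plated at 5000 cells/well and left to attach overnight. Cells were exposed to increasing drug concentrations for 48 h at 37 °C. DNA synthesis was read by colorimetric BrdU ELISA. Each concentration was run in triplicate in at least two independent experiments, reported as mean ±SD.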
# MDA-MB-231 = assay: Antiproliferative activity against human MDA-MB-231 cells after 48 hrs; assay type: functional, cell-based; details: MDA-MB-231, 48 h
# In short: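 MDA-MB-231 cells kept in DMEM with 10% FBS, 2 mM L-glutamine and penicillin/streptomycin, plated at 2000 cells/well and left to attach overnight. Cells were exposed to increasing concentrations for 48 h. Proliferation was read as DNA synthesis by colorimetric BrdU ELISA. Triplicates in at least two independent experiments, reported as mean ±SD.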
Compound,IC50 (MDA-MB-231) [µM],Activity (MCF7),IC50 (HUVEC) [µM]
CCCC[C@@H]1C[C@H]2[C@@H]3CCc4cc(O)c(OC)cc4[C@H]3CC[C@]2(C)[C@H]1O,27.9,0.73,18.2
COc1cc2c(cc1O)CC[C@@H]1[C@@H]2CC[C@]2(C)[C@@H](O)CC[C@@H]12 [2-METHOXYESTRADIOL],1,,0.84
CC[C@@H]1C[C@H]2[C@@H]3CCc4cc(O)c(OC)cc4[C@H]3CC[C@]2(C)[C@H]1O,3.59,1.09,1.35
COc1cc2c(cc1O)CC[C@@H]1[C@@H]2CC[C@]2(C)[C@@H](O)[C@H](CN(C)C)C[C@@H]12,22.7,1.43,36.8
COc1cc2c(cc1O)CC[C@@H]1[C@@H]2CC[C@]2(C)[C@@H](O)[C@@H](CO)C[C@@H]12,6.09,1.14,6.36
CCC[C@H]1C[C@H]2[C@@H]3CCc4cc(O)c(OC)cc4[C@H]3CC[C@]2(C)[C@H]1O,45.1,0.93,17.1
COc1cc2c(cc1O)CC[C@@H]1[C@@H]2CC[C@]2(C)[C@@H](O)[C@H](CC(C)C)C[C@@H]12,38.3,0.41,7.15

# The remaining molecules from weak to strong by IC50 (MDA-MB-231), led by results:
IC50 (MDA-MB-231) [µM],Compound,Activity (MCF7),IC50 (HUVEC) [µM]
37.9,CCCC[C@H]1C[C@H]2[C@@H]3CCc4cc(O)c(OC)cc4[C@H]3CC[C@]2(C)[C@H]1O,0.82,8.17
35.1,CCC[C@@H]1C[C@H]2[C@@H]3CCc4cc(O)c(OC)cc4[C@H]3CC[C@]2(C)[C@H]1O,0.83,6.55
4.26,COc1cc2c(cc1O)CC[C@@H]1[C@@H]2CC[C@]2(C)[C@@H](O)[C@H](CO)C[C@@H]12,0.93,2.92
2.4,COc1cc2c(cc1O)CC[C@@H]1[C@@H]2CC[C@]2(C)[C@@H](O)[C@@H](C)C[C@@H]12,1.62,2.26
0.74,COc1cc2c(cc1O)CC[C@@H]1[C@@H]2CC[C@]2(C)[C@@H](O)[C@H](C)C[C@@H]12,2.07,0.35
